Experimental data taken from ChEMBL document CHEMBL1131155, “Design of new topoisomerase II inhibitors based upon a quinobenzoxazine self-assembly model” (J Med Chem, 1998).

How the values were obtained:
[1] = system: NCI-H226; test: The compound was tested for the concentration to inhibit 50% of H226 non-small cell lung cells.; assay type: functional, cell-based; settings: Homo sapiens
In short: (§1)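 Exponentially growing cells seeded on day 0. Graded compound concentrations added in duplicate on day 1, then incubated at 37 °C. MTT (1 mg/mL in PBS) given for 4 h at 37 °C and formazan dissolved in 0.4 N HCl/isopropanol. Absorbance read at 570 nm against a 630 nm reference. IC50 derived from the dose-response curve.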

[2] = system: B16; test: The compound was tested for the concentration to inhibit 50% of B16 murine melanoma cells.; assay type: functional, cell-based; settings: Mus musculus; in short: as §1
[3] = biological target: DNA topoisomerase II (Homo sapiens, UniProt P11388+Q02880); test: Inhibition of topoisomerase II as conversion of catenated to decatenated KDNA; assay type: protein assay
In short: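 kDNA (0.25 μg) preincubated 10 min with varied compound levels in 50 mM Tris-HCl pH 8, 120 mM KCl, 10 mM MgCl₂, 0.5 mM ATP and DTT. Then 2 units human topo II (170-kDa form) added, 37 °C for 30 min. Stopped with sarkosyl stop buffer. Products resolved on 1% agarose with ethidium bromide and quantified by fluorescence scanning.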

[4] = system: HT-29; test: The compound was tested for the concentration to inhibit 50% of HT-29 colon cells.; assay type: functional, cell-based; settings: Homo sapiens; in short: as §1
[5] = system: MDA-MB-231; test: The compound was tested for the concentration to inhibit 50% of MDA-231 breast cancer cell lines.; assay type: functional, cell-based; settings: Homo sapiens; in short: as §1
[6] = system: Raji; test: The compound was tested for the concentration to inhibit 50% of Raji lymphoma cells.; assay type: functional, cell-based; settings: Homo sapiens; in short: as §1
[7] = system: DU-145; test: The compound was tested for the concentration to inhibit 50% of DU-145 prostate cells.; assay type: functional, cell-based; settings: Homo sapiens; in short: as §1
[8] = system: Nucleic Acid; test: Tested for the DNA unwinding concentration that causes a shift of the topoisomers from the original to the middle position between the relaxed and the supercoiled bands.; assay type: functional
In short: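 Supercoiled pHOT1 DNA (0.25 μg) relaxed with 5 units topo I, 37 °C for 30 min. Drug at various concentrations then added and incubated a further 30 min. Stopped with 1% SDS, proteinase K treatment at 56 °C, and chloroform-isoamyl alcohol extraction. Topoisomers run on 1% agarose in TPE with 0.2 μg/mL chloroquine, 10 V for 20 h. Gel post-stained with ethidium and scanned.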

Structure (SMILES) | IC50 [1] [µM] | IC50 [2] [µM] | IC50 [3] [µM] | IC50 [4] [µM] | IC50 [5] [µM] | IC50 [6] [µM] | IC50 [7] [µM] | DNA unwinding concentration [8] [µM]
O=C(O)c1cn2c3c(c(N4CCNCC4)c(F)cc3c1=O)Oc1cc3ccccc3cc1-2 | > 100 | 0.045 | 0.64 | 6.8 | > 1000 | 0.0072 | 0.075 | > 100
NC1CCN(c2c(F)cc3c(=O)c(C(=O)O)cn4c3c2Oc2ccc3ccccc3c2-4)C1 (stereo unspecified) | 0.14 | 0.44 | 0.77 | 0.18 | 0.15 | 0.086 | 0.2 | –
N[C@@H]1CCN(c2c(F)cc3c(=O)c(C(=O)O)cn4c3c2Oc2ccc3ccccc3c2-4)C1 | 2.4 | 0.68 | 1.22 | 0.36 | 0.35 | 0.16 | 0.36 | 35
N[C@H]1CCN(c2c(F)cc3c(=O)c(C(=O)O)cn4c3c2Oc2ccc3ccccc3c2-4)C1 | 0.13 | 0.13 | 0.72 | 0.27 | 0.19 | 0.082 | 0.14 | 19
O=C(O)c1cn2c3c(c(N4CCNCC4)c(F)cc3c1=O)Oc1c-2ccc2ccccc12 | 0.2 | 0.65 | 1.84 | 0.36 | 0.38 | 0.21 | 0.14 | > 100
O=C(O)c1cn2c3c(c(N4CCNCC4)c(F)cc3c1=O)Oc1ccc3ccccc3c1-2 | 2.1 | 2.1 | 9.6 | 2 | 2.2 | 0.8 | 0.84 | > 100

The next molecules have a lower IC50 [1] than those just listed; values first:

IC50 [1] [µM] | IC50 [2] [µM] | IC50 [3] [µM] | IC50 [4] [µM] | IC50 [5] [µM] | IC50 [6] [µM] | IC50 [7] [µM] | Structure (SMILES) | DNA unwinding concentration [8] [µM]
0.022 | 0.04 | 0.55 | 0.03 | 0.027 | 0.018 | 0.017 | NC1CCN(c2c(F)cc3c(=O)c(C(=O)O)cn4c3c2Oc2c-4ccc3ccccc23)C1 (stereo unspecified) | –
0.09 | 0.17 | 0.51 | 0.16 | 0.16 | 0.05 | 0.16 | N[C@H]1CCN(c2c(F)cc3c(=O)c(C(=O)O)cn4c3c2Oc2ccccc2-4)C1 | 50
0.027 | 0.18 | 0.49 | 0.051 | 0.084 | 0.02 | 0.064 | N[C@H]1CCN(c2c(F)cc3c(=O)c(C(=O)O)cn4c3c2Oc2c-4ccc3ccccc23)C1 | 10
0.004 | 0.1 | 0.77 | 0.028 | 0.023 | 0.038 | 0.025 | NC1CCN(c2c(F)cc3c(=O)c(C(=O)O)cn4c3c2Oc2cc3ccccc3cc2-4)C1 (stereo unspecified) | –
0.014 | 0.02 | 0.44 | 0.023 | 0.01 | 0.029 | 0.03 | N[C@H]1CCN(c2c(F)cc3c(=O)c(C(=O)O)cn4c3c2Oc2cc3ccccc3cc2-4)C1 | 13
0.013 | 0.02 | 0.24 | 0.026 | 0.005 | 0.034 | 0.03 | N[C@@H]1CCN(c2c(F)cc3c(=O)c(C(=O)O)cn4c3c2Oc2c-4ccc3ccccc23)C1 | 3
0.022 | 0.14 | 0.42 | 0.022 | 0.021 | 0.032 | 0.048 | N[C@@H]1CCN(c2c(F)cc3c(=O)c(C(=O)O)cn4c3c2Oc2cc3ccccc3cc2-4)C1 | 15
